From ChEMBL document CHEMBL1122912, “Synthesis and antitumor activity of structural analogues of the anticancer benzophenanthridine alkaloid fagaronine chloride” (1985)

How the values were obtained:
[1] = Compound was evaluated for its cytotoxic activity in vitro KB cell culture system; type: functional; conditions: Homo sapiens, read-out: ED50 (the source's name)
In short: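 Cytotoxicity was measured in cultured KB human cancer cells and reported as ED50 values.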

Mus musculus [2] = assay: Compound was evaluated for the anticancer activity against P388 lymphocytic leukemia in vivo in mouse at a dosage of 400 mg/kg and the weight difference was measured.; type: functional
Mus musculus [3] = assay: Compound was evaluated for the anticancer activity against P388 lymphocytic leukemia in vivo in mouse at a dosage of 400 mg/kg. The survivals were reported.; type: functional
Mus musculus [4] = assay: Compound was evaluated for the anticancer activity against P388 lymphocytic leukemia in vivo in mouse at a dosage of 200 mg/kg and percent treated/control was reported; type: functional
Mus musculus [5] = assay: Compound was evaluated for the anticancer activity against P388 lymphocytic leukemia in vivo in mouse at a dosage of 200 mg/kg. The survivals were reported.; type: functional
Mus musculus [6] = assay: Compound was evaluated for the anticancer activity against P388 lymphocytic leukemia in vivo in mouse at a dosage of 100 mg/kg and the weight difference was measured.; type: functional
Mus musculus [7] = assay: Compound was evaluated for the anticancer activity against P388 lymphocytic leukemia in vivo in mouse at a dosage of 200 mg/kg and the weight difference was measured.; type: functional
Mus musculus [8] = assay: Compound was evaluated for the anticancer activity against P388 lymphocytic leukemia in vivo in mouse at a dosage of 100 mg/kg. The survivals were reported.; type: functional
Mus musculus [9] = assay: Compound was evaluated for the anticancer activity against P388 lymphocytic leukemia in vivo in mouse at a dosage of 400 mg/kg and percent treated/control was reported; type: functional
Mus musculus [10] = assay: Compound was evaluated for the anticancer activity against P388 lymphocytic leukemia in vivo in mouse at a dosage of 100 mg/kg and percent treated/control was reported; type: functional
[11] = Compound was evaluated for its cytotoxic activity in vitro KB cell culture system derived from human epidermoid carcinoma; type: functional; conditions: read-out: ED50 (the source's name)
Mus musculus [12] = assay: Compound was evaluated for the anticancer activity against P388 lymphocytic leukemia in vivo in mouse at a dosage of 50 mg/kg and percent treated/control was reported; type: functional
Mus musculus [13] = assay: Compound was evaluated for the anticancer activity against P388 lymphocytic leukemia in vivo in mouse at a dosage of 50 mg/kg, survivals were reported.; type: functional
Mus musculus [14] = assay: Compound was evaluated for the anticancer activity against P388 lymphocytic leukemia in vivo in mouse at a dosage of 25 mg/kg. The survivals were reported.; type: functional
Mus musculus [15] = assay: Compound was evaluated for the anticancer activity against P388 lymphocytic leukemia in vivo in mouse at a dosage of 25 mg/kg and the weight difference was measured.; type: functional
Mus musculus [16] = assay: Compound was evaluated for the anticancer activity against P388 lymphocytic leukemia in vivo in mouse at a dosage of 12.5 mg/kg. The survivals were reported.; type: functional
Mus musculus [17] = assay: Compound was evaluated for the anticancer activity against P388 lymphocytic leukemia in vivo in mouse at a dosage of 12.5 mg/kg and the weight difference was measured.; type: functional
Mus musculus [18] = assay: Compound was evaluated for the anticancer activity against P388 lymphocytic leukemia in vivo in mouse at a dosage of 25 mg/kg and percent treated/control was reported; type: functional
Mus musculus [19] = assay: Compound was evaluated for the anticancer activity against P388 lymphocytic leukemia in vivo in mouse at a dosage of 12.5 mg/kg and percent treated/control was reported; type: functional
Mus musculus [20] = assay: Compound was evaluated for the anticancer activity against P388 lymphocytic leukemia in vivo in mouse at a dosage of 50 mg/kg and the weight difference was measured.; type: functional
Mus musculus [21] = assay: Compound was evaluated for the anticancer activity against P388 lymphocytic leukemia in vivo in mouse at a dosage of 100 mg/kg; type: functional
Mus musculus [22] = assay: Compound was evaluated for the anticancer activity against P388 lymphocytic leukemia in vivo in mouse at a dosage of 50 mg/kg. The survivals were reported.; type: functional
Mus musculus [23] = assay: Compound was evaluated for the anticancer activity against P388 lymphocytic leukemia in vivo in mouse at a dosage of 200 mg/kg, survivals were reported.; type: functional
L1210 = assay: Activity against L1210 was reported.; type: functional, Mus musculus
Mus musculus [24] = assay: Compound was evaluated for the anticancer activity against M5076 sarcoma in vivo in mouse at a dosage of 12.5 mg/kg and percent treated/control was reported; type: functional
Mus musculus [25] = assay: Compound was evaluated for the anticancer activity against M5076 sarcoma in vivo in mouse at a dosage of 50 mg/kg and percent treated/control was reported; type: functional
Mus musculus [26] = assay: Compound was evaluated for the anticancer activity against M5076 sarcoma in vivo in mouse at a dosage of 12.5 mg/kg, survivals were reported.; type: functional
Mus musculus [27] = assay: Compound was evaluated for the anticancer activity against M5076 sarcoma in vivo in mouse at a dosage of 25 mg/kg, survivals were reported.; type: functional
Mus musculus [28] = assay: Compound was evaluated for the anticancer activity against M5076 sarcoma in vivo in mouse at a dosage of 6.25 mg/kg and percent treated/control was reported; type: functional
Mus musculus [29] = assay: Compound was evaluated for the anticancer activity against M5076 sarcoma in vivo in mouse at a dosage of 100 mg/kg and the weight difference was measured.; type: functional
Mus musculus [30] = assay: Compound was evaluated for the anticancer activity against M5076 sarcoma in vivo in mouse at a dosage of 12.5 mg/kg; type: functional
Mus musculus [31] = assay: Compound was evaluated for the anticancer activity against M5076 sarcoma in vivo in mouse at a dosage of 6.25 mg/kg, survivals were reported.; type: functional
Mus musculus [32] = assay: Compound was evaluated for the anticancer activity against M5076 sarcoma in vivo in mouse at a dosage of 25 mg/kg and the weight difference was measured.; type: functional
Mus musculus [33] = assay: Compound was evaluated for the anticancer activity against M5076 sarcoma in vivo in mouse at a dosage of 25 mg/kg and percent treated/control was reported; type: functional
Mus musculus [34] = assay: Compound was evaluated for the anticancer activity against M5076 sarcoma in vivo in mouse at a dosage of 100 mg/kg and percent treated/control was reported; type: functional
Mus musculus [35] = assay: Compound was evaluated for the anticancer activity against M5076 sarcoma in vivo in mouse at a dosage of 200 mg/kg and the weight difference was measured.; type: functional
Mus musculus [36] = assay: Compound was evaluated for the anticancer activity against M5076 sarcoma in vivo in mouse at a dosage of 200 mg/kg, survivals were reported; type: functional
Mus musculus [37] = assay: Compound was evaluated for the anticancer activity against M5076 sarcoma in mouse at a dosage of 400 mg/kg, survivals were reported; type: functional
Mus musculus [38] = assay: Compound was evaluated for the anticancer activity against M5076 sarcoma in vivo in mouse at a dosage of 50 mg/kg and the weight difference was measured.; type: functional
Mus musculus [39] = assay: Compound was evaluated for the anticancer activity against M5076 sarcoma in vivo in mouse at a dosage of 50 mg/kg, survivals were reported.; type: functional
Mus musculus [40] = assay: Compound was evaluated for the anticancer activity against M5076 sarcoma in vivo in mouse at a dosage of 6.25 mg/kg and the weight difference was measured.; type: functional
Mus musculus [41] = assay: Compound was evaluated for the anticancer activity against M5076 sarcoma in vivo in mouse at a dosage of 100 mg/kg, survivals were reported; type: functional

SMILES: COc1cc2cc(-c3ccc4c(c3)OCO4)[n+](C)cc2cc1OC.[Cl-]
- EC50 [1]: 0.005 µg/mL

SMILES: COc1cc2c[n+](C)c3c(c2cc1OC)Cc1c-3ccc(O)c1OC.[Cl-]
- Weight change (Mus musculus [2]): -1.5
- Survival (Mus musculus [3]): 6
- T/C (Mus musculus [4]): 134%
- Survival (Mus musculus [5]): 6
- Weight change (Mus musculus [6]): 0.2
- Weight change (Mus musculus [7]): -0.2
- Survival (Mus musculus [8]): 6
- T/C (Mus musculus [9]): 137%
- T/C (Mus musculus [10]): 116%
- EC50 [11]: 0.4 µg/mL

SMILES: COc1cc2cc(-c3ccc(OC(C)C)c(OC)c3)[n+](C)cc2cc1OC.[Cl-]
- EC50 [11]: > 100 µg/mL

SMILES: COc1cc2c(cc1O)Cc1c-2[n+](C)cc2cc(OC)c(OC)cc12.[Cl-]
- T/C (Mus musculus [12]): 149%
- Survival (Mus musculus [13]): 6
- Survival (Mus musculus [14]): 6
- Weight difference (Mus musculus [15]): -0.1
- Survival (Mus musculus [16]): 5
- Weight difference (Mus musculus [17]): 0.1
- T/C (Mus musculus [18]): 138%
- T/C (Mus musculus [19]): 130%
- Weight difference (Mus musculus [20]): -0.4
- EC50 [11]: 0.03 µg/mL

SMILES: COc1cc2c[n+](C)c3c(c2cc1OC)Cc1cc(OS(C)(=O)=O)c(OC)cc1-3.[Cl-]
- Survival (Mus musculus [21]): 6
- T/C (Mus musculus [12]): 136%
- Survival (Mus musculus [14]): 6
- Weight difference (Mus musculus [15]): -1.3
- T/C (Mus musculus [4]): 145%
- Weight difference (Mus musculus [6]): -2.1
- Weight difference (Mus musculus [7]): -3.6
- Survival (Mus musculus [22]): 6
- T/C (Mus musculus [18]): 128%
- T/C (Mus musculus [10]): 137%
- Survival (Mus musculus [23]): 5
- Weight difference (Mus musculus [20]): -0.6
- EC50 [11]: 0.01 µg/mL

SMILES: COc1cc2c[n+](C)c3c4cc5c(cc4ccc3c2cc1OC)OCO5.[Cl-] [NITIDINE CHLORIDE]
- T/C (L1210): 136

SMILES: COc1cc2c[n+](C)c3c(c2cc1OC)Cc1c-3ccc(OS(C)(=O)=O)c1OC.[Cl-]
- EC50 [11]: 0.1 µg/mL

SMILES: COc1cc2c[n+](C)c3c(c2cc1OC)Cc1cc2c(cc1-3)OCO2.[Cl-]
- T/C (Mus musculus [24]): 109%
- T/C (Mus musculus [25]): 107%
- Survival (Mus musculus [26]): 10
- Survival (Mus musculus [27]): 10
- T/C (Mus musculus [28]): 115%
- Weight difference (Mus musculus [29]): -4.4
- Weight difference (Mus musculus [30]): -0.2
- Survival (Mus musculus [31]): 10
- Weight difference (Mus musculus [32]): -0.3
- T/C (Mus musculus [33]): 113%
- T/C (Mus musculus [34]): 137%
- Weight difference (Mus musculus [35]): -7.2
- Survival (Mus musculus [36]): 6
- Survival (Mus musculus [37]): 0
- Weight difference (Mus musculus [38]): -2
- Survival (Mus musculus [39]): 9
- Weight difference (Mus musculus [40]): -0.8
- Survival (Mus musculus [41]): 9
